Laboratory results from ChEMBL document CHEMBL2176942 (J Med Chem, 2012).
Each block holds one molecule with its values, some of them ahead of it.

Tests used:
in vitro [1] = details: human
[2] = Permeability across human Caco2 cells at pH 7.4; format: ADME, cell-based; details: Caco-2, pH 7.4, read-out: permeability
Outline: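 Caco-2 permeability run without BSA, with both chambers at pH 7.4; values are the average of at least two determinations.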

in vitro [3] = details: rat
[4] = Half life in rat at 2 mg/kg, iv; format: ADME, organism-based; design: dose 2 mg/kg, route intravenous; details: in vivo
Outline: (§1)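 Rats starved overnight, then given 10 mg/kg po as a suspension in 0.3% Tween-80 and 0.5% Methocel, or 2 mg/kg iv in 70% PEG400. Plasma was solid-phase extracted and assayed by HPLC-UV (LOQ 6 ng/mL, calibration in blank plasma). Parameters were derived by noncompartmental analysis.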

[5] = Cmax in rat at 10 mg/kg, po; format: ADME, organism-based; design: dose 10 mg/kg, route oral; details: in vivo
Outline: as §1

[6] = Mean residence time in rhesus monkey at 10 mg/kg, po; format: ADME, organism-based, Macaca mulatta; design: dose 10 mg/kg, route oral; details: in vivo
Outline: (§2)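 Rhesus monkeys fasted overnight, then dosed iv at 2 mg/kg in 70% PEG400 or orally at 10 mg/kg as a suspension in 0.3% Tween-80 and 0.5% Methocel. Plasma was kept frozen at about −20 °C, extracted by solid-phase extraction and assayed by HPLC-UV against blank-plasma standards (LOQ 6 ng/mL). Parameters came from noncompartmental analysis.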

[7] = Cmax in rhesus monkey at 10 mg/kg, po; format: ADME, organism-based, Macaca mulatta; design: dose 10 mg/kg, route oral; details: in vivo
Outline: as §2

[8] = Volume of distribution at steady state in rat at 2 mg/kg, iv; format: ADME, organism-based; design: dose 2 mg/kg, route intravenous; details: in vivo, read-out: Vdss
Outline: as §1

[9] = Volume of distribution at steady state in rhesus monkey at 2 mg/kg, iv; format: ADME, organism-based, Macaca mulatta; design: dose 2 mg/kg, route intravenous; details: in vivo, read-out: Vdss
Outline: as §2

[10] = Oral bioavailability rhesus monkey; format: ADME, organism-based, Macaca mulatta; details: in vivo
Outline: as §2

[11] = AUC in rat at 10 mg/kg, po; format: ADME, organism-based; design: dose 10 mg/kg, route oral; details: plasma
Outline: as §1

[12] = Mean residence time in dog at 10 mg/kg, po; format: ADME, organism-based, Canis lupus familiaris; design: dose 10 mg/kg, route oral; details: in vivo
Outline: (§3)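 Dogs starved overnight, then dosed 2 mg/kg iv in 70% PEG400 or 10 mg/kg orally as a suspension in 0.3% Tween-80/0.5% Methocel. Plasma was extracted by solid phase and quantified by HPLC with UV diode-array detection (LOQ 6 ng/mL). Parameters came from noncompartmental analysis.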

[13] = Mean residence time in rat at 10 mg/kg, po; format: ADME, organism-based; design: dose 10 mg/kg, route oral; details: in vivo
Outline: as §1

[14] = AUC in dog at 10 mg/kg, po; format: ADME, organism-based, Canis lupus familiaris; design: dose 10 mg/kg, route oral; details: plasma
Outline: (§4)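 Fasted overnight, then dosed orally at 10 mg/kg as a suspension in 0.3% Tween-80 and 0.5% Methocel. Blood kept on ice and centrifuged at 4 °C; plasma stored at about −20 °C. Solid-phase extraction, then HPLC with UV diode-array detection (200–400 nm) quantified by peak height against blank-plasma standards (LOQ 6 ng/mL). AUC from noncompartmental analysis.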

[15] = AUC in rhesus monkey at 10 mg/kg, po; format: ADME, organism-based, Macaca mulatta; design: dose 10 mg/kg, route oral; details: plasma
Outline: as §4

[16] = Volume of distribution at steady state in dog at 2 mg/kg, iv; format: ADME, organism-based, Canis lupus familiaris; design: dose 2 mg/kg, route intravenous; details: in vivo, read-out: Vdss
Outline: as §3

[17] = Oral bioavailability in dog; format: ADME, organism-based, Canis lupus familiaris; details: in vivo
Outline: as §3

[18] = Half life in dog at 2 mg/kg, iv; format: ADME, organism-based, Canis lupus familiaris; design: dose 2 mg/kg, route intravenous; details: in vivo
Outline: as §3

[19] = Half life in rhesus monkey at 2 mg/kg, iv; format: ADME, organism-based, Macaca mulatta; design: dose 2 mg/kg, route intravenous; details: in vivo
Outline: as §2

[20] = Oral bioavailability in rat; format: ADME, organism-based; details: in vivo
Outline: as §1

[21] = Clearance in dog at 2 mg/kg, iv; format: ADME, organism-based, Canis lupus familiaris; design: dose 2 mg/kg, route intravenous; details: in vivo
[22] = Clearance in rat at 2 mg/kg, iv; format: ADME, organism-based; design: dose 2 mg/kg, route intravenous; details: in vivo
[23] = Cmax in dog at 10 mg/kg, po; format: ADME, organism-based, Canis lupus familiaris; design: dose 10 mg/kg, route oral; details: in vivo
Liver microsomes [24] = experiment: Drug metabolism in rat liver microsomes assessed as formation of metabolite 3-(4-(2-(3-(3-hydroxycyclohexyl)-1-methyl-2-(pyridin-2-yl)-1H-indole-6-carboxamido)-2-methylpropanamido)phenyl)acrylic acid incubated for 30 mins by HPLC/MS method; format: ADME, Microsome; details: 0.5 h
Liver microsomes [25] = experiment: Drug metabolism in human liver microsomes assessed as formation of metabolite 3-(4-(2-(3-(3-hydroxycyclohexyl)-1-methyl-2-(pyridin-2-yl)-1H-indole-6-carboxamido)-2-methylpropanamido)phenyl)acrylic acid incubated for 30 mins by HPLC/MS method; format: ADME, Microsome; details: 0.5 h

SMILES: Cn1c(-c2ccc(Cl)cc2)c(C2CCCC2)c2ccc(C(=O)NC3(C(=O)Nc4ccc(/C=C/C(=O)O)cc4)CCC3)cc21
half-life (in vitro [1]; liver microsomes): > 5 h
half-life (in vitro [3]; liver microsomes): > 5 h

SMILES: Cn1c(-c2ccncc2)c(C2CCCC2)c2ccc(C(=O)NC3(C(=O)Nc4ccc(/C=C/C(=O)O)cc4)CCCC3)cc21
half-life (in vitro [1]; liver microsomes): 1.78 h
Papp [2]: 8 nm/s

SMILES: Cn1c(-c2ccc(Cl)cn2)c(C2CCCC2)c2ccc(C(=O)NC(C)(C)C(=O)Nc3ccc(/C=C/C(=O)O)cc3)cc21
half-life (in vitro [1]; microsomes): 3.93 h
Papp [2]: 18 nm/s

SMILES: Cn1c(-c2ccoc2)c(C2CCCC2)c2ccc(C(=O)NC3(C(=O)Nc4ccc(/C=C/C(=O)O)cc4)CCC3)cc21
half-life (in vitro [1]; microsomes): 2.7 h
Papp [2]: 75 nm/s

SMILES: Cn1c(-c2ccccn2)c(C2CCCCC2)c2ccc(C(=O)NC(C)(C)C(=O)Nc3ccc(/C=C/C(=O)O)cc3)cc21
Drug metabolism (Liver microsomes [24]): Active
Drug metabolism (Liver microsomes [25]): Active

SMILES: Cn1c(-c2ccccn2)c(C2CCCC2)c2ccc(C(=O)NC3(C(=O)Nc4ccc(/C=C/C(=O)O)cc4)CCCC3)cc21
half-life (in vitro [1]; microsomes): 1.6 h
Papp [2]: 126 nm/s
half-life (in vitro [3]; microsomes): 0.317 h

SMILES: Cn1c(-c2ccncc2)c(C2CCCC2)c2ccc(C(=O)NC3(C(=O)Nc4ccc(/C=C/C(=O)O)cc4)CCC3)cc21
half-life (in vitro [1]; liver microsomes): 1.87 h
Papp [2]: 29 nm/s
half-life (in vitro [3]; liver microsomes): 1.15 h

SMILES: Cn1c(-c2ccccn2)c(C2CCCC2)c2ccc(C(=O)NC(C)(C)C(=O)Nc3ccc(/C=C/C(=O)O)cc3)cc21
Papp [2]: 65 nm/s
half-life [4]: 1.7 h
Cmax [5]: 6.4 µM
Vd [8]: 1.3 L/kg
AUC [11]: 7.2 µM·h
MRT [13]: 1.7 h
clearance [22]: 1.09 L/h/kg
bioavailability [20]: 46%

SMILES: CN1CC[C@@](NC(=O)c2ccc3c(C4CCCC4)c(-c4cccc(N)n4)n(C)c3c2)(C(=O)Nc2ccc(/C=C/C(=O)O)cc2)C1
half-life (in vitro [1]; microsomes): > 5 h
Papp [2]: 29 nm/s
Cmax [5]: 0.09 µM

Second part, the molecule after the results:

half-life (in vitro [1]; liver microsomes): 2.78 h
SMILES: Cn1c(-c2ccc(F)cn2)c(C2CCCC2)c2ccc(C(=O)NC3(C(=O)Nc4ccc(/C=C/C(=O)O)cc4)CCC3)cc21

half-life (in vitro [1]; liver microsomes): > 5 h
SMILES: Cn1c(-c2ccc(Cl)cn2)c(C2CCCC2)c2ccc(C(=O)NC3(C(=O)Nc4ccc(/C=C/C(=O)O)cc4)CCCC3)cc21

half-life (in vitro [1]; microsomes): 0.883 h
Papp [2]: 69 nm/s
half-life (in vitro [3]; microsomes): 0.4 h
SMILES: Cc1ccc(-c2c(C3CCCC3)c3ccc(C(=O)NC4(C(=O)Nc5ccc(/C=C/C(=O)O)cc5)CCC4)cc3n2C)nc1

half-life (in vitro [1]; microsomes): 1.42 h
Papp [2]: 112 nm/s
half-life (in vitro [3]; microsomes): 0.517 h
half-life [4]: 1.5 h
Cmax [5]: 7.5 µM
MRT [6]: 2.9 h
Cmax [7]: 6.4 µM
Vd [8]: 0.48 L/kg
Vd [9]: 0.7 L/kg
bioavailability [10]: 70%
AUC [11]: 22.7 µM·h
MRT [12]: 5.4 h
MRT [13]: 4.1 h
AUC [14]: 99 µM·h
AUC [15]: 20.5 µM·h
Vd [16]: 0.54 L/kg
bioavailability [17]: 64%
half-life [18]: 4.3 h
half-life [19]: 1.7 h
bioavailability [20]: 59%
SMILES: Cn1c(-c2ccccn2)c(C2CCCC2)c2ccc(C(=O)NC3(C(=O)Nc4ccc(/C=C/C(=O)O)cc4)CCC3)cc21 [BILB-1941]

half-life (in vitro [1]; liver microsomes): 1.6 h
clearance [21]: 0.258 L/h/kg
Papp [2]: 100 nm/s
half-life (in vitro [3]; liver microsomes): 0.933 h
half-life [4]: 2.2 h
Cmax [5]: 7.8 µM
Vd [8]: 0.58 L/kg
AUC [11]: 17.7 µM·h
MRT [12]: 3.9 h
MRT [13]: 2.4 h
AUC [14]: 37.4 µM·h
Vd [16]: 0.75 L/kg
clearance [22]: 0.408 L/h/kg
bioavailability [17]: 54%
half-life [18]: 1.6 h
Cmax [23]: 10.9 µM
bioavailability [20]: 41%
SMILES: Cn1c(-c2cnccn2)c(C2CCCC2)c2ccc(C(=O)NC3(C(=O)Nc4ccc(/C=C/C(=O)O)cc4)CCC3)cc21

half-life (in vitro [1]; liver microsomes): 1.58 h
Papp [2]: 15 nm/s
half-life (in vitro [3]; liver microsomes): 1.02 h
SMILES: COc1ccc(-c2c(C3CCCC3)c3ccc(C(=O)NC4(C(=O)Nc5ccc(/C=C/C(=O)O)cc5)CCC4)cc3n2C)cn1

half-life (in vitro [1]; liver microsomes): > 5 h
Papp [2]: 18 nm/s
half-life (in vitro [3]; liver microsomes): 1.03 h
Cmax [5]: 3.7 µM
AUC [11]: 8.4 µM·h
MRT [13]: 3.4 h
SMILES: Cn1c(-c2cccc(N)n2)c(C2CCCC2)c2ccc(C(=O)NC3(C(=O)Nc4ccc(/C=C/C(=O)O)cc4)CCC3)cc21
